KDM4C inh = inhibitors of human demethylase GASC-1 KDM4C | AID 720574 | inhibition, % at 12.5 µM | GST-KDM4C 2-372, H3K9me3 peptide, LANCE TR-FRET | Q9H3R0 | 96,000 compounds, 0.15% hits;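 active means mean replicate inhibition above about 25%, with at least 55% of replicates also reaching it, limit read from the data, passing the limit was not always enough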
Target sequence (Q9H3R0 2-372 limits assumed): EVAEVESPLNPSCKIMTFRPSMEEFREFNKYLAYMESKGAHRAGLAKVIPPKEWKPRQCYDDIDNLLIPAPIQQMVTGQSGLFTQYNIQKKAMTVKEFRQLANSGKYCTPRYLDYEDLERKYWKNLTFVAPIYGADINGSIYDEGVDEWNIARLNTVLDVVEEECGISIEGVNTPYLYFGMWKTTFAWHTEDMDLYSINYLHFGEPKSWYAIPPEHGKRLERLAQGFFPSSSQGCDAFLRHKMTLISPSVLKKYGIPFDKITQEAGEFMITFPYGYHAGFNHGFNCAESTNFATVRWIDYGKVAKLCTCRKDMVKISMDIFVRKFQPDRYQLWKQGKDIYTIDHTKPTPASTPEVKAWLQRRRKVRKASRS
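Assay system: GST-GASC-1 enzyme fragment 2-372 | Amount: 10 nM enzyme | Medium: HEPES buffer, pH 7.5, plus ascorbate | Reagent: H3K9me3 peptide substrate, Fe(II), 2-oxoglutarate | Doses: Single-point compound screen | Incubation: 30 min demethylation and 1 h detection at room temperature | Measured by: LANCE TR-FRET, excitation 340 nm, emissions 618 and 671 nm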
Pf Dd2 inh = P. falciparum Dd2 growth inhibition; SYBR Green, 72 h; stronger effect = lower value; activity change, % at 10 µM; 94,000 compounds, 2.3% hits; AID 1159554; in the data active means activity change below about -80%
IDH1 R132H inh = inhibitors of human IDH1 R132H | IDH1 R132H reductase, diaphorase/resazurin fluorescence, 60 min | inhibition, % at 10 µM | 70,000 compounds, 0.18% hits | AID 624101; in the data active means inhibition above about 34%;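 further: 0% = DMSO and 100% = no enzyme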
T cruzi growth = blocks T. cruzi growth in NIH3T3 culture; inhibition, % at 8.34 µM; T. cruzi beta-gal in NIH3T3, GalScreen luminescence, 90 h; 77,000 compounds, 5.9% hits;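 active means mean inhibition above about 93%, with at least 55% of replicates each passing it, limit read from the data, passing the limit was not always enough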
* marks the source's active call; other numbers are inactive results; ! = not confirmed by another sample. Rows were chosen to be rich in hits. Some 5.8% of all compounds tested hit in one or more screens of this group.

What do the screens show for `COc1ccc(-c2ccc(C3[C@@H]4CN(S(=O)(=O)c5cccc(C)c5)C[C@H]3N4)cc2)cc1` (stereo partly specified)?
KDM4C inh: -2; Pf Dd2 inh: -86*!

How did COc1cc([N+](=O)[O-])ccc1NC(=O)CSc1nc(C)cc(-c2ccc(Cl)cc2)n1 do in these assays?
IDH1 R132H inh: 0

How did C[C@H]1CN([C@@H](C)CO)S(=O)(=O)c2ccc(C3=CCCC3)cc2O[C@H]1CN(C)Cc1cncnc1 do in these assays?
KDM4C inh: 0; Pf Dd2 inh: -46; IDH1 R132H inh: 1; T cruzi growth: 7

What do the screens show for `CCCNC(=O)N(C)C[C@@H]1Oc2cc(-c3cccnc3)ccc2S(=O)(=O)N([C@@H](C)CO)C[C@@H]1C`?
KDM4C inh: 30*; Pf Dd2 inh: 7; IDH1 R132H inh: 24; T cruzi growth: -8

Results for COc1cccc(-c2ccc3c(c2)O[C@@H](CN(C)Cc2ccncc2)[C@@H](C)CN([C@H](C)CO)S3(=O)=O)c1 ?
KDM4C inh: 42*; Pf Dd2 inh: -1; IDH1 R132H inh: 5

How did C[C@@H]1CN([C@H](C)CO)C(=O)Cc2cc(NC(=O)Cc3ccccc3)ccc2O[C@@H]1CN(C)Cc1ccc(C(=O)Nc2ccccc2N)cc1 do in these assays?
KDM4C inh: 0; Pf Dd2 inh: -85*; IDH1 R132H inh: 0

Results for C[C@@H]1CN([C@@H](C)CO)C(=O)c2cccc(NC(=O)NC3CCCCC3)c2O[C@@H]1CN(C)Cc1ccc(C(=O)Nc2ccccc2N)cc1 ?
KDM4C inh: -1; Pf Dd2 inh: -90*; T cruzi growth: 65

What do the screens show for `C[C@H]1CN([C@@H](C)CO)C(=O)c2cccc(NC(=O)CCCCCC(=O)Nc3ccccc3N)c2O[C@@H]1CN(C)Cc1ccc(-c2ccccc2)cc1`?
KDM4C inh: 13; Pf Dd2 inh: -93*; IDH1 R132H inh: 3

How did C[C@@H]1CN([C@@H](C)CO)C(=O)c2c(c3ccccc3n2C)-c2ccccc2CO[C@H]1CN(C)Cc1cccnc1 do in these assays?
KDM4C inh: 0; Pf Dd2 inh: -28; T cruzi growth: 92

How did COc1ccc(S(=O)(=O)Nc2ccc3c(c2)C(=O)N([C@@H](C)CO)C[C@H](C)[C@@H](CN(C)C(=O)NC2CCCCC2)OCCCC[C@@H](C)O3)cc1 do in these assays?
KDM4C inh: -1; Pf Dd2 inh: -87*; T cruzi growth: 101

How did N#Cc1cccc(-c2ccc(C3[C@@H]4CN(C(=O)Nc5ccc(C(F)(F)F)cc5)C[C@H]3N4)cc2)c1 (stereo partly specified) do in these assays?
KDM4C inh: -4; Pf Dd2 inh: -84*!

What do the screens show for `CC(=O)Nc1ccc(-c2nnc(SCC(=O)Nc3cc(Cl)cc(Cl)c3)n2C)cc1`?
IDH1 R132H inh: 0

What do the screens show for `CC(C)(C)c1ccc(S(=O)(=O)/C=C/C#N)cc1`?
IDH1 R132H inh: 82*

What do the screens show for `C[C@@H]1CCCCO[C@H](CN(C)CC2CCCCC2)[C@@H](C)CN([C@H](C)CO)C(=O)c2cc(NC(=O)Cc3ccccc3)ccc2O1`?
KDM4C inh: 3; Pf Dd2 inh: -84*; T cruzi growth: 44

How did O=C(C[C@H]1C[C@H]2c3cc(NC(=O)Cc4ccncc4)ccc3O[C@H]2[C@H](CO)O1)NCc1ccccc1 do in these assays?
KDM4C inh: -2; Pf Dd2 inh: -89*; IDH1 R132H inh: 0; T cruzi growth: 6

Results for N#Cc1ccc(-c2ccc3c(c2)[C@@H]2[C@@H](CCN2C(=O)C2CCC2)[C@@H](CO)N3)cc1 ?
KDM4C inh: -5; Pf Dd2 inh: -84*

Results for COc1ccccc1C#Cc1ccc([C@H]2[C@@H](C#N)N(C(=O)C3CCCC3)[C@H]2CO)cc1 ?
KDM4C inh: -3; Pf Dd2 inh: -97*

Results for C[C@@H]1CCCCO[C@H](CN(C)CC2CCCCC2)[C@H](C)CN([C@H](C)CO)C(=O)c2cc(NC(=O)Nc3cccc4ccccc34)ccc2O1 ?
KDM4C inh: -5; Pf Dd2 inh: -88*; IDH1 R132H inh: -1; T cruzi growth: 122

What do the screens show for `CN(C)C(=O)C[C@@H]1C[C@@H]2c3cc(NC(=O)Nc4ccccc4F)ccc3O[C@@H]2[C@@H](CO)O1`?
KDM4C inh: 36*; Pf Dd2 inh: 13; IDH1 R132H inh: 39*; T cruzi growth: 3

What do the screens show for `O=C(c1ccc2c(c1)OCO2)N1CCCCN2[C@H](CO)[C@H](c3ccc(-c4ccccc4)cc3)[C@@H]2C1`?
KDM4C inh: 0; Pf Dd2 inh: -49; T cruzi growth: 57

What do the screens show for `CNC[C@H]1Oc2ncc(C#Cc3cccc(OC)c3)cc2C(=O)N([C@H](C)CO)C[C@H]1C`?
KDM4C inh: -3; Pf Dd2 inh: -83*; IDH1 R132H inh: -1; T cruzi growth: 76

Results for Cc1ccc(CN2C(=O)C(O)(CC(=O)c3c(C)coc3C)c3cc(Cl)ccc32)cc1 (stereo unspecified) ?
IDH1 R132H inh: 0

What do the screens show for `N#C[C@@H]1[C@@H](c2ccc(C#CC3CCCCC3)cc2)[C@H](CO)N1C(=O)Cc1ccccn1`?
KDM4C inh: -3; Pf Dd2 inh: -51; T cruzi growth: 89

What do the screens show for `COc1ccc(OC)c(NC(=O)Cn2cc(C(=O)C3CCCCC3)c3ccccc32)c1`?
IDH1 R132H inh: 0

How did C[C@H]1CCCCO[C@@H](CN(C)S(=O)(=O)c2ccccc2)[C@@H](C)CN([C@@H](C)CO)C(=O)c2cc(NC(=O)Nc3ccccc3)ccc2O1 do in these assays?
KDM4C inh: -1; Pf Dd2 inh: -66; IDH1 R132H inh: -1; T cruzi growth: 84

Results for COc1ccccc1CNC(=O)C[C@H]1C[C@H]2c3cc(NC(=O)CC4CC4)ccc3O[C@H]2[C@H](CO)O1 ?
KDM4C inh: 0; Pf Dd2 inh: -18; IDH1 R132H inh: 0; T cruzi growth: -16

How did O=C(COc1ccc(F)cc1)Nc1ncccn1 do in these assays?
IDH1 R132H inh: 0

Results for C[C@H]1CCCCO[C@H](CN(C)C(=O)Nc2ccc(C(F)(F)F)cc2)[C@@H](C)CN([C@@H](C)CO)C(=O)c2cc(NS(=O)(=O)c3ccc(F)cc3)ccc2O1 ?
KDM4C inh: 1; Pf Dd2 inh: -82*; IDH1 R132H inh: 0; T cruzi growth: 94

Results for OC[C@@H]1[C@@H](c2ccccc2)C2(CN(Cc3ccccc3F)C2)N1Cc1ccccc1F ?
KDM4C inh: -2; Pf Dd2 inh: -88*

What do the screens show for `O=C(NC[C@@H]1[C@H](c2ccccc2)[C@H](CO)N1C(=O)Cc1cccnc1)C1CC1`?
KDM4C inh: 2; Pf Dd2 inh: -1; T cruzi growth: -7

High-throughput results from PubChem BioAssay.
